From PubChem
Most compounds without a hit are left out; they make up all but 4.3% or so of the library.
Hep lipid drop – hepatic lipid droplet formation modulation. actives 0.4% (n = 240,000). inhibition, % at 6.5 µM. AML12 mouse hepatocytes, oleate lipid droplets, BODIPY imaging;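 active = lipid droplet intensity inhibited by at least 50%, with more than 500 cells counted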
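Material – AML12 mouse liver cells · Also added – oleate loading, 100 µM · Compound dosing – 6.5 µM single-point dosing · Times – overnight treatment with compound plus oleate · Measured by – fluorescence imaging, 20x objective, two fields per well · Read-out – percent inhibition of filter-corrected integrated lipid droplet intensity per well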
AHR activator – human AHR activation; actives 2.5% (n = 320,000); activation, % at 5 µM; P35869; AHR-responsive luciferase reporter cells, luminescence; AID 2796; in the data active = activation above about 47%;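 also: 0% = vehicle wells and 100% = reference agonist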
Yeast superoxide – yeast age-related superoxide inhibition as caloric restriction mimetic. superoxide response (% of plate mean), % at 10 µM. actives 0.18% (n = 330,000). S. cerevisiae aged cells, superoxide DHE fluorescence; hits give low values;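 active = superoxide response under a set limit, about three screen SD below normal, cut at about 65% in these data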;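 also: yeast aged for seven days with compound at 30 °C before DHE staining; 100% = average MFI of all compound-treated wells on the plate with controls excluded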
SR-BI HDL uptake – inhibitors of mouse SR-BI mediated HDL lipid uptake; Q61009; ldlA[mSR-BI] CHO cells, DiI-HDL uptake fluorescence, 3 h; inhibition, % at 12.5 µM; actives 0.96% (n = 320,000);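 active = mean replicate inhibition of at least 70% and a set share of replicates each scoring 70 or more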;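 also: 0% = median of neutral control wells and 100% = median of positive control wells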
Target sequence (Q61009 whole entry, looked up): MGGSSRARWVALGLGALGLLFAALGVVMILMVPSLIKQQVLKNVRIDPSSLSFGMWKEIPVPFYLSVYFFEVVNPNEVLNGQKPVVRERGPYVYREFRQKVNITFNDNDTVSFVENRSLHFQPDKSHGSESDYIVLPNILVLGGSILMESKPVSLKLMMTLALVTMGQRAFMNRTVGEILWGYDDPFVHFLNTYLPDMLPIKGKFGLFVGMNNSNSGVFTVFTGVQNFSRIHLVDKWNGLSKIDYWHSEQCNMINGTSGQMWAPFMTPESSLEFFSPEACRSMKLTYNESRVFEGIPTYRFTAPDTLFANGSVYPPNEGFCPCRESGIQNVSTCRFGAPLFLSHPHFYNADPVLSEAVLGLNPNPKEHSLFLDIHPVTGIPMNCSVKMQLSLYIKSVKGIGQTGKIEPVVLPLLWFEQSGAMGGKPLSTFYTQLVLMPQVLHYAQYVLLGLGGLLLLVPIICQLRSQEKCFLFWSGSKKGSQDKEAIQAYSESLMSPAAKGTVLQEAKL
SR-BI DiI-HDL act – enhances SR-BI lipid uptake from DiI-HDL | CHO ldlA[mSR-BI] cells, DiI-HDL uptake fluorescence, 3 h; 100 = double the neutral-control signal | activation, % at 12.5 µM | actives 0.096% (n = 320,000) | AID 504775;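 active = mean replicate activation of at least 60% and every replicate at or above 60%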;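 also: 0% = median plate neutral-control signal and 100% = twice that signal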
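System: LDL receptor-deficient CHO ldlA cells overexpressing murine SR-BI | Timing: 3 h uptake period with compound, 37 °C | Medium: HEPES-buffered (25 mM, pH 7.4) F12 plus 0.5% BSA | Dosing: Single-point compound dose | Signal: Bottom-read fluorescence, 550/595 nm | Read-out: Retained DiI signal reflecting DiI-HDL uptake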
SMARCA2 act – activators of SMARCA2 function; actives 1% (n = 370,000); AID 652017; activation, % at 9.1 µM; MG213 cells, MMTV-luciferase reporter, dexamethasone, overnight; in the data active = activation above about 7.8%;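 also: 0% = vehicle wells and 100% = reference activator wells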
* marks the source's active call; other numbers are inactive results; i = inactive; x = no result given.

SMILES	Hep lipid drop	AHR activator	Yeast superoxide	SR-BI HDL uptake	SR-BI DiI-HDL act	SMARCA2 act
CCOC(=O)CC[C@H]1CC[C@]2(CCCN(C(=O)c3ccccc3)C2)O1	x	x	x	x	x	2
COc1ccc(-c2ccc3c(c2)S(=O)(=O)c2cccc(C(=O)NCCOc4ccccc4)c2C3=O)cc1OC	x	2	95	73*	-73	x
CC(C)=CCc1cc(-c2oc3cc(O)cc(O)c3c(=O)c2O)ccc1O	x	12	83	67	-67	2
COC(=O)C1=C(C)N(C)C(=NCc2cccc(C(F)(F)F)c2)NC1c1cccc(Cl)c1 (configuration not stated)	x	x	x	x	x	-4
O=C(NNc1nc(-c2ccccc2)cs1)c1ccco1	-4	72*	112	6	-6	2
COc1ccc(OC)c2c1sc(=NC(=O)c1cccc(N3C(=O)CCC3=O)c1)n2C	10	70*	139	77*	-77	5
Cc1nc(SCC(=O)Nc2nc3ccccc3s2)c(C#N)c(C)c1C	17	-11	110	0	0	-10
CC1CCCN(C(=O)COc2ccc3c(c2)OCO3)C1 (configuration not stated)	-2	52*	99	-5	5	8
COc1cc(C(=O)Nc2ccc(Cl)c([N+](=O)[O-])c2)cc(OC)c1OC	x	11	107	80*	-80	-4
COc1ccc(Br)cc1CNC(=O)c1ccc2c(c1)N(C)CCS2	-14	49*	102	68	-68	-2
Fc1ccc(-c2nc(-c3cccs3)[nH]c2-c2ccc(F)cc2)cc1	-7	0	119	59	-59	-6
Cc1nnc(SCCC(C)C)[nH]c1=O	x	3	112	-96	96*	-1
COc1ccc([C@H]2OC(=O)C[C@H]2C(=O)N2CCCCC2)cc1OC	x	x	x	x	x	-6
CCC(C)(C)NC(=O)C(c1ccc(OC)cc1)N(C(=O)CCC(=O)Nc1cc(C)on1)c1cccc(OC)c1 (configuration not stated)	-40	-1	103	-13	13	0
C[C@@H]1NS(=O)(=O)c2ccc(F)cc2O[C@@H]1c1ccccc1	x	x	x	x	x	2
COc1ccc(NC(=O)CCC(=O)c2cccs2)cc1Cl	12	-1	89	6	-6	3
O=S(=O)(c1ccccc1F)n1c(CN2CCOCC2)nc2ccccc21	x	x	x	x	x	6
COc1ccc2c(=O)c(C(=O)NCCc3ccccc3)c[nH]c2c1	6	35	101	19	-19	4
COC(=O)C1CN(CCc2ccccc2)CCS(=O)(=O)N1Cc1ccccc1F (configuration not stated)	x	x	x	x	x	-1
C=CCCC(=O)N1CCC(C(=O)NCC2COc3ccccc3O2)CC1 (configuration not stated)	x	x	x	x	x	1
COC(=O)c1ccc(NC(=O)c2cccc(NC(=O)c3ccco3)c2)cc1	14	3	105	i	749*	2
COc1ccc(C2C(C(=O)N3CCOCC3)CC(=O)N2c2ccc(OC)cc2)cc1 (configuration not stated)	x	x	x	x	x	-1
CCn1c(O)c(/C=N/NC(=O)c2ccncc2)c(=O)n(CC)c1=S	0	x	x	74*	-74	1
COC(=O)[C@]12C[C@H](CC(=O)NCCCCc3ccccc3)C(=O)N(Cc3cccc4ccccc34)C1=C[C@H](C1CCCC1)O[C@@H]2C	x	x	x	x	x	-1
CCCCN1C[C@@H](COCc2ccccc2)Oc2cc(F)ccc2S1(=O)=O	x	x	x	x	x	-1
SMILES	Hep lipid drop	AHR activator	Yeast superoxide	SR-BI HDL uptake	SR-BI DiI-HDL act	SMARCA2 act
COc1ccccc1NC(=O)c1sc(NC(=O)c2ccco2)c(C#N)c1C	19	66*	100	15	-15	-3
N#Cc1c(NC(=O)CN2CCN(C(=O)c3ccco3)CC2)sc2c1CCCCC2	x	1	103	83*	-83	-4
COc1ccc(-c2nnc(NC(=O)c3ccc(S(=O)(=O)N4CCCc5ccccc54)cc3)o2)cc1	x	2	102	0	0	x
CC(C)(C)N(Cc1cn(CC2CCCCC2)nn1)S(=O)(=O)c1ccccc1Br	x	x	x	x	x	-5
CC(C)CNC(=O)OCc1cn(Cc2cccc(F)c2)nn1	x	x	x	x	x	-3
Cc1ccc(S(=O)(=O)Nc2ccccc2F)cc1C(=O)NNC(=O)c1ccccc1O	x	14	82	8	-8	-2
OC(c1ccccc1)(c1ccccc1)C1CCN(CCCOc2ccc(C(F)(F)F)cc2)CC1	x	x	x	x	x	-8
CC(C)CC(=O)NCC(C)NC(=O)CC(C)C (configuration not stated)	0	0	101	-73	73*	0
Cc1ccc(-n2c(SCC(=O)Nc3ccc4c(c3)OCCO4)nnc2-c2ccccn2)cc1	x	x	x	x	x	-4
COc1ccc(Nc2nc(N3CCCC3)c3ccccc3n2)cc1	-11	50*	105	-19	19	-2
CCc1nnc(N2C(=O)c3cccc4cccc(c34)C2=O)s1	-7	76*	113	-12	12	0
Cc1ccc(C(=O)Nc2cccc(C(F)(F)F)c2)cc1NC(=O)c1csc(-c2ccncc2)n1	x	41	95	84*	-84	x
COc1ccccc1C(=O)Nc1cc(C)ccc1NC(=O)c1ccco1	-11	65*	93	-8	8	0
O=C1c2nc3cc(-c4ccccc4)[nH]n3c(=O)c2CN1Cc1ccccc1	-1	1	105	x	x	x
COc1cc(NC(=O)c2onc(C)c2Cl)c(OC)cc1Cl	10	60*	108	13	-13	7.9*
O=C(NCc1ccc(Cl)cc1)c1csc(-c2cccnc2)n1	-7	52*	91	-12	12	-4
Cn1c(CNC2CCCCC2)nc2ccccc21	-1	19	102	-14	14	3
Cc1ccc(-c2nnc(-c3cccc(Br)c3)o2)cc1	-8	23	109	16	-16	3
Cc1ccccc1NC(=O)CN1C(=O)CCSc2ccccc21	x	x	x	x	x	-6
CCCNC(=O)C(=O)NCCC1=CCCCC1	x	3	87	-27	27	0
C=C(C)C1CC=C(C)/C(=N\NC(=S)Nc2ccc(C)cc2)C1 (configuration not stated)	23	48*	104	-1	1	-1
CC(C)(C)S(=O)(=O)N1C[C@H]2CC(=O)C=C2[C@@H]1CCO	x	x	x	x	x	-3
CN(C(=O)COC(=O)c1ccc(S(=O)(=O)N2CCOCC2)cc1)c1ccccc1	x	-1	96	-70	70*	3
CC(C)Nc1nc(Cl)nc(N(C#N)CN2C(=O)c3ccccc3C2=O)n1	-2	41	109	-15	15	14*
CCc1ccc(NC(=O)Cn2c(SC)nc3ccccc32)cc1	x	78*	93	13	-13	0
CCCN1C(=O)/C(=C/C=C2\N(CC)c3ccccc3C2(C)C)SC1=S	x	2	106	48	-48	3
